Source: ChEMBL document CHEMBL1137710, “Synthesis and in vitro antitumor activity of new quinoxaline derivatives” (2009)

Legend:
Type in all cases: functional
SF-268 = test: Anticancer activity against human SF268 cells assessed as cell growth at 100 uM after 48 hrs by sulforhodamine B assay; settings: SF-268, 48 h, read-out: Activity
BT-549 = test: Growth inhibition of human BT549 cells after 48 hrs by sulforhodamine B assay; settings: BT-549, 48 h
In short: (§1)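 NCI 60-human-tumor-cell-line panel, with compounds tested over a 5-log dose range. Values are taken from dose-response curves as log10 molar concentrations: GI50 is 50% net growth inhibition, TGI is total growth inhibition, and LC50 is 50% net cell death.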

A498 = test: Growth inhibition of human A498 cells after 48 hrs by sulforhodamine B assay; settings: A498, 48 h; for CC50: read-out: pLC50 (the source's name) (converted); for TGI: read-out: pTGI (converted); in short: as §1
NCI-H460 = test: Growth inhibition of human NCI-H460 cells after 48 hrs by sulforhodamine B assay; settings: NCI-H460, 48 h; for TGI: read-out: pTGI (converted); in short: as §1
CCRF-CEM = test: Growth inhibition of human CCRF-CEM cells after 48 hrs by sulforhodamine B assay; settings: for TGI: read-out: pTGI (converted); in short: as §1
Malme-3M = test: Growth inhibition of human MALME-3M cells after 48 hrs by sulforhodamine B assay; settings: for CC50: read-out: pLC50 (the source's name) (converted); for TGI: read-out: pTGI (converted); in short: as §1
HT-29 = test: Growth inhibition of human HT-29 cells after 48 hrs by sulforhodamine B assay; settings: HT-29, 48 h; in short: as §1
KM12 = test: Growth inhibition of human KM12 cells after 48 hrs by sulforhodamine B assay; settings: KM12, 48 h; for TGI: read-out: pTGI (converted); in short: as §1
SR = test: Growth inhibition of human SR cells after 48 hrs by sulforhodamine B assay
In short: (§2)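 Run in the NCI 60-human-tumour-cell-line panel, tested over a 5-log dose range. Dose–response curves gave three values per cell line, each as a log10 molar concentration: GI50 (50% inhibition of net cell growth), TGI (total inhibition of net growth) and LC50 (50% net cell death). The mean graph midpoint is the arithmetic mean over all lines, with insensitive lines entered at the highest concentration tested.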

SK-MEL-2 = test: Growth inhibition of human SK-MEL-2 cells after 48 hrs by sulforhodamine B assay; settings: SK-MEL-2, 48 h; for CC50: read-out: pLC50 (the source's name) (converted); for TGI: read-out: pTGI (converted); in short: as §1
HOP-92 = test: Growth inhibition of human HOP92 cells after 48 hrs by sulforhodamine B assay; settings: HOP-92, 48 h; in short: as §1
NCI-H23 = test: Growth inhibition of human NCI-H23 cells after 48 hrs by sulforhodamine B assay; settings: NCI-H23, 48 h; for TGI: read-out: pTGI (converted); in short: as §1
OVCAR-3 = test: Growth inhibition of human OVCAR-3 cells after 48 hrs by sulforhodamine B assay; settings: OVCAR-3, 48 h; for CC50: read-out: pLC50 (the source's name) (converted); for TGI: read-out: pTGI (converted); in short: as §1
SK-OV-3 = test: Growth inhibition of human SKOV3 cells after 48 hrs by sulforhodamine B assay; settings: SK-OV-3, 48 h; for CC50: read-out: pLC50 (the source's name) (converted); for TGI: read-out: pTGI (converted); in short: as §1
UACC-257 = test: Growth inhibition of human UACC257 cells after 48 hrs by sulforhodamine B assay; settings: UACC-257, 48 h; for CC50: read-out: pLC50 (the source's name) (converted); for TGI: read-out: pTGI (converted); in short: as §2
ACHN = test: Growth inhibition of human ACHN cells after 48 hrs by sulforhodamine B assay; settings: for CC50: read-out: pLC50 (the source's name) (converted); for TGI: read-out: pTGI (converted)
UACC-62 = test: Growth inhibition of human UACC62 cells after 48 hrs by sulforhodamine B assay; settings: UACC-62, 48 h; for CC50: read-out: pLC50 (the source's name) (converted); for TGI: read-out: pTGI (converted); in short: as §2
T47D = test: Growth inhibition of human T47D cells after 48 hrs by sulforhodamine B assay; settings: for CC50: read-out: pLC50 (the source's name) (converted); for TGI: read-out: pTGI (converted); in short: as §2
MCF7 = test: Growth inhibition of human MCF7 cells after 48 hrs by sulforhodamine B assay; settings: MCF7, 48 h; for CC50: read-out: pLC50 (the source's name) (converted); for TGI: read-out: pTGI (converted); in short: as §1
EKVX = test: Growth inhibition of human EKVX cells after 48 hrs by sulforhodamine B assay; settings: for TGI: read-out: pTGI (converted); in short: as §1
HOP-62 = test: Growth inhibition of human HOP62 cells after 48 hrs by sulforhodamine B assay; settings: HOP-62, 48 h; for TGI: read-out: pTGI (converted); in short: as §1
[1] = Growth inhibition of human […] cells after 48 hrs by sulforhodamine B assay; settings: for TGI: read-out: pTGI (converted); in short: as §1
HCT-15 = test: Growth inhibition of human HCT15 cells after 48 hrs by sulforhodamine B assay; settings: HCT-15, 48 h; for TGI: read-out: pTGI (converted); in short: as §1
SF-539 = test: Growth inhibition of human SF539 cells after 48 hrs by sulforhodamine B assay; settings: SF-539, 48 h; for TGI: read-out: pTGI (converted); in short: as §1
UO-31 = test: Growth inhibition of human UO31 cells after 48 hrs by sulforhodamine B assay; settings: UO-31, 48 h; for CC50: read-out: pLC50 (the source's name) (converted); for TGI: read-out: pTGI (converted); in short: as §2
HL-60(TB) = test: Growth inhibition of human HL-60(TB) cells after 48 hrs by sulforhodamine B assay; settings: HL-60, 48 h; for TGI: read-out: pTGI (converted)
In short: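 Tested only on compounds active in a three-line prescreen, in the NCI 60-human-tumour-cell-line panel over a 5-log dose range. Values come from dose–response curves as log10 molar GI50, the concentration inhibiting 50% net cell growth. Log10 TGI (total growth inhibition) and log10 LC50 (50% net cell death) were derived too. Mean graph midpoints include insensitive lines at the highest concentration tested.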

SNB-19 = test: Growth inhibition of human SNB19 cells after 48 hrs by sulforhodamine B assay; settings: SNB-19, 48 h; for TGI: read-out: pTGI (converted); in short: as §2
NCI-H226 = test: Growth inhibition of human NCI-H226 cells after 48 hrs by sulforhodamine B assay; settings: NCI-H226, 48 h; in short: as §1

COc1ccc(Oc2nc3cc(N)cc(N)c3nc2-c2ccccc2)cc1
growth at 100 µM (SF-268): -56%
GI50 (BT-549): 32.4 µM
CC50 (BT-549; read-out: pLC50 (the source's name) (converted)): > 100 µM
TGI (BT-549; read-out: pTGI (converted)): > 100 µM
GI50 (A498): 49 µM
CC50 (A498): > 100 µM
TGI (A498): > 100 µM
GI50 (NCI-H460): 30.9 µM
LC50 (50% net cell kill) (NCI-H460): > 100 µM
TGI (NCI-H460): > 100 µM
GI50 (CCRF-CEM): 2.95 µM
LC50 (CCRF-CEM): > 100 µM
TGI (CCRF-CEM): 12.6 µM
GI50 (Malme-3M): 51.3 µM
CC50 (Malme-3M): > 100 µM
TGI (Malme-3M): > 100 µM
GI50 (HT-29): 39.8 µM
LC50 (HT-29): > 100 µM
TGI (HT-29; read-out: pTGI (converted)): > 100 µM
GI50 (KM12): 37.2 µM
LC50 (50% net cell kill) (KM12): > 100 µM
TGI (KM12): > 100 µM
GI50 (SR): 18.6 µM
LC50 (concentration giving 50% net cell death) (SR): > 100 µM
TGI (SR; read-out: pTGI (converted)): > 100 µM
GI50 (SK-MEL-2): 25.1 µM
CC50 (SK-MEL-2): > 100 µM
TGI (SK-MEL-2): 87.1 µM
LC50 (50% net cell death) (HOP-92): 77.6 µM
TGI (HOP-92; read-out: pTGI (converted)): 8.13 µM
GI50 (NCI-H23): 25.1 µM
LC50 (50% net cell kill concentration) (NCI-H23): > 100 µM
TGI (NCI-H23): > 100 µM
GI50 (OVCAR-3): 14.8 µM
CC50 (OVCAR-3): > 100 µM
TGI (OVCAR-3): 72.4 µM
GI50 (SK-OV-3): 25.7 µM
CC50 (SK-OV-3): > 100 µM
TGI (SK-OV-3): 55 µM
GI50 (UACC-257): > 100 µM
CC50 (UACC-257): > 100 µM
TGI (UACC-257): > 100 µM
GI50 (ACHN): 36.3 µM
CC50 (ACHN): > 100 µM
TGI (ACHN): > 100 µM
GI50 (UACC-62): 63.1 µM
CC50 (UACC-62): > 100 µM
TGI (UACC-62): > 100 µM
GI50 (T47D): 15.1 µM
CC50 (T47D): > 100 µM
TGI (T47D): 97.7 µM
GI50 (MCF7): 47.9 µM
CC50 (MCF7): > 100 µM
TGI (MCF7): > 100 µM
GI50 (EKVX): 24.5 µM
LC50 (50% net cell kill) (EKVX): > 100 µM
TGI (EKVX): 63.1 µM
GI50 (HOP-62): 19.5 µM
LC50 (HOP-62): 87.1 µM
TGI (HOP-62): 40.7 µM
GI50 [1]: 10.5 µM
LC50 [1]: > 100 µM
TGI [1]: 70.8 µM
GI50 (HCT-15): 52.5 µM
LC50 (HCT-15): > 100 µM
TGI (HCT-15): > 100 µM
GI50 (SF-539): 23.4 µM
LC50 (SF-539): > 100 µM
TGI (SF-539): 61.7 µM
GI50 (UO-31): 28.2 µM
CC50 (UO-31): > 100 µM
TGI (UO-31): > 100 µM
GI50 (HL-60(TB)): 15.5 µM
LC50 (HL-60(TB)): > 100 µM
TGI (HL-60(TB)): > 100 µM
GI50 (SNB-19): 64.6 µM
LC50 (SNB-19): > 100 µM
TGI (SNB-19): > 100 µM

Nc1cc(N)c2nc(-c3ccccc3)c(Oc3ccc(Cl)c(Cl)c3)nc2c1
growth at 100 µM (SF-268): 0%
GI50 (A498): 91.2 µM
CC50 (A498): > 100 µM
TGI (A498): > 100 µM
GI50 (NCI-H460): 18.2 µM
LC50 (50% net cell kill) (NCI-H460): > 100 µM
TGI (NCI-H460): 70.8 µM
GI50 (CCRF-CEM): 2.95 µM
LC50 (CCRF-CEM): > 100 µM
TGI (CCRF-CEM): > 100 µM
GI50 (Malme-3M): 15.8 µM
CC50 (Malme-3M): 89.1 µM
TGI (Malme-3M): 37.2 µM
GI50 (KM12): 6.31 µM
LC50 (50% net cell kill) (KM12): > 100 µM
TGI (KM12): 39.8 µM
LC50 (concentration giving 50% net cell death) (SR): > 100 µM
GI50 (SK-MEL-2): 5.62 µM
CC50 (SK-MEL-2): 89.1 µM
TGI (SK-MEL-2): 23.4 µM
GI50 (NCI-H226): 15.1 µM
LC50 (NCI-H226): > 100 µM
TGI (NCI-H226; read-out: pTGI (converted)): 49 µM
GI50 (NCI-H23): 15.5 µM
LC50 (50% net cell kill concentration) (NCI-H23): > 100 µM
TGI (NCI-H23): 39.8 µM
GI50 (OVCAR-3): 10.7 µM
CC50 (OVCAR-3): 66.1 µM
TGI (OVCAR-3): 26.9 µM
GI50 (SK-OV-3): 24 µM
CC50 (SK-OV-3): > 100 µM
TGI (SK-OV-3): 66.1 µM
GI50 (UACC-257): 28.2 µM
CC50 (UACC-257): > 100 µM
TGI (UACC-257): 87.1 µM
GI50 (ACHN): 9.33 µM
CC50 (ACHN): > 100 µM
TGI (ACHN): 47.9 µM
GI50 (UACC-62): 16.2 µM
CC50 (UACC-62): > 100 µM
TGI (UACC-62): 47.9 µM
GI50 (T47D): 24.5 µM
CC50 (T47D): > 100 µM
TGI (T47D): 79.4 µM
GI50 (MCF7): 14.1 µM
CC50 (MCF7): > 100 µM
TGI (MCF7): 70.8 µM
GI50 (EKVX): 2.14 µM
LC50 (50% net cell kill) (EKVX): 41.7 µM
TGI (EKVX): 8.32 µM
GI50 (HOP-62): 17 µM
LC50 (HOP-62): 85.1 µM
TGI (HOP-62): 38 µM
GI50 [1]: 3.47 µM
LC50 [1]: > 100 µM
TGI [1]: > 100 µM
GI50 (HCT-15): 20 µM
LC50 (HCT-15): > 100 µM
TGI (HCT-15): > 100 µM
GI50 (SF-539): 13.5 µM
LC50 (SF-539): 64.6 µM
TGI (SF-539): 29.5 µM
GI50 (UO-31): 4.07 µM
CC50 (UO-31): > 100 µM
TGI (UO-31): > 100 µM
GI50 (HL-60(TB)): 5.13 µM
LC50 (HL-60(TB)): > 100 µM
TGI (HL-60(TB)): > 100 µM
GI50 (SNB-19): 20.9 µM
LC50 (SNB-19): > 100 µM
TGI (SNB-19): 52.5 µM
